The values that follow come from ChEMBL document CHEMBL1134510, “Adenosine analogues as selective inhibitors of glyceraldehyde-3-phosphate dehydrogenase of Trypanosomatidae via structure-based drug design” (J Med Chem, 2001).

This assay deals with Glyceraldehyde-3-phosphate dehydrogenase, glycosomal (Leishmania mexicana, UniProt Q27890). In words: Inhibitory activity against Leishmania mexicana GAPDH. Put shortly: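 Spectrophotometric GAPDH assay at 23 °C in 0.10 M triethanolamine/HCl pH 7.5, read as NADH formation at 340 nm. Final: 5.0 mM MgSO4, 1.0 mM EDTA, 12.8 mM KH2PO4, 1.0 mM DTT, 1.0 mM NaN3, 0.45 mM NAD+, 1.87 mM fresh glyceraldehyde-3-phosphate, 5% DMSO-d6. Started with enzyme. Initial rates 0–2 min as % of control. IC50 from ≥5 concentrations (≤50 µM) or extrapolated from ≥3.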
Sequence of Glyceraldehyde-3-phosphate dehydrogenase, glycosomal (Q27890 whole entry, looked up): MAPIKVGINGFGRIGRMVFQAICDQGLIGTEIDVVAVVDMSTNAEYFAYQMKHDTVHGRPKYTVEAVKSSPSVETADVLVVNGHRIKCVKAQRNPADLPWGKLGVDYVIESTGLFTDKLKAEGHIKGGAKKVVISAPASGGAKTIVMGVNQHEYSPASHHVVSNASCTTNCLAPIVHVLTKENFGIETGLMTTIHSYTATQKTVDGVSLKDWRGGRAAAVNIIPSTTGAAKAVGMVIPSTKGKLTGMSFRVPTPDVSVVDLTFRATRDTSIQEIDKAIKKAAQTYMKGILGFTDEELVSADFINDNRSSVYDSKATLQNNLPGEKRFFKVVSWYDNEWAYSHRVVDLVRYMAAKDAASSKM
Regarding `COc1cc(C(=O)N[C@@H]2[C@H](O)[C@@H](CO)O[C@H]2n2cnc3c(NCc4cccc5ccccc45)ncnc32)ccc1O`, the IC50 was determined as 10 µM.
Under `CC(=O)Oc1ccc(C(=O)N[C@@H]2[C@H](O)[C@@H](CO)O[C@H]2n2cnc3c(NCc4cccc5ccccc45)ncnc32)cc1` stands 100 µM.
Then `O=C(N[C@@H]1[C@H](O)[C@@H](CO)O[C@H]1n1cnc2c(NCc3cccc4ccccc34)ncnc21)c1ccc(Cl)cc1`, with 100 µM; and `Nc1ncnc2c1ncn2C1O[C@H](CNC(=O)CC2CCCCC2)[C@@H](O)[C@H]1O` (stereo not given in full), with 250 µM; and `COc1cc(OC)cc(C(=O)N[C@@H]2C(Cn3cnc4c(N)ncnc43)OC(CNC(=O)C(c3ccccc3)c3ccccc3)[C@@H]2O)c1` (stereo not given in full), with 60 µM.
Under `COc1cc(OC)cc(C(=O)N[C@@H]2C(Cn3cnc4c(NCc5ccccc5C)ncnc43)OC(CO)[C@@H]2O)c1` (stereo not given in full) stands 25 µM; under `COc1cc(OC)cc(C(=O)N[C@@H]2C(Cn3cnc4c(NCc5ccccc5)ncnc43)OC(CO)[C@@H]2O)c1` (stereo not given in full), 20 µM.
Consider `COc1ccc(C(=O)N[C@@H]2[C@H](O)[C@@H](CO)O[C@H]2n2cnc3c(NCc4cccc5ccccc45)ncnc32)cc1`, for which half-maximal inhibition (IC50) was put at 100 µM.
With `COc1cc(OC)cc(C(=O)N[C@@H]2C(Cn3cnc4c(NCc5ccccc5Sc5ccccc5CO)ncnc43)OC(CO)[C@@H]2O)c1` (stereo not given in full), the 50% inhibitory concentration (IC50) turned out to be 75 µM.
Then `CC(=O)Oc1ccc(C(=O)N[C@@H]2[C@H](O)[C@@H](CO)O[C@H]2n2cnc3c(NCc4cccc5ccccc45)ncnc32)cc1OC(C)=O`, with 25 µM; and `Nc1ncnc2c1ncn2C1O[C@H](CNC(=O)C(c2ccccc2)c2ccccc2)[C@@H](O)[C@H]1O` (stereo not given in full), with 250 µM; and `COc1cc(OC)cc(C(=O)N[C@@H]2C(Cn3cnc4c(NCc5cccc(C)c5)ncnc43)OC(CO)[C@@H]2O)c1` (stereo not given in full), with 25 µM.
As to `COc1cc(OC)cc(C(=O)N[C@@H]2C(Cn3cnc4c(NC(c5ccccc5)c5ccccc5)ncnc43)OC(CO)[C@@H]2O)c1` (stereo not given in full), inhibition was half-maximal at 55 µM (IC50).
Then `COc1cc(OC)cc(C(=O)N[C@@H]2C(Cn3cnc4c(NC5CCCc6ccccc65)ncnc43)OC(CO)[C@@H]2O)c1` (stereo not given in full), with 75 µM.
Then `COc1ccc(C(=O)N[C@@H]2[C@H](O)[C@@H](CO)O[C@H]2n2cnc3c(NCc4cccc5ccccc45)ncnc32)cc1OC(C)=O`, with 78 µM.
In turn, `CN(C)c1cccc(C(=O)N[C@@H]2[C@H](O)[C@@H](CO)O[C@H]2n2cnc3c(NCc4cccc5ccccc45)ncnc32)c1` returned a half-maximal inhibitory concentration (IC50) of 25 µM.
`COc1cc(C(=O)N[C@@H]2[C@H](O)[C@@H](CO)O[C@H]2n2cnc3c(NCc4cccc5ccccc45)ncnc32)ccc1OC(C)=O`: the IC50 amounted to 10 µM.
Take `CC(=O)Oc1cccc(C(=O)N[C@@H]2[C@H](O)[C@@H](CO)O[C@H]2n2cnc3c(NCc4cccc5ccccc45)ncnc32)c1`: the IC50 amounted to 50 µM.
`COc1cc(OC)cc(C(=O)N[C@@H]2C(Cn3cnc4c(Nc5ccc6ccccc6c5)ncnc43)OC(CO)[C@@H]2O)c1` (stereo not given in full) came in with a 50% inhibitory concentration (IC50) of 60 µM. This IC50 and that of the compound before are within 1.5-fold of each other.
Turning to `O=C(N[C@@H]1[C@H](O)[C@@H](CO)O[C@H]1n1cnc2c(NCc3cccc4ccccc34)ncnc21)c1cccc(Cl)c1`, the IC50 amounted to 6 µM.
`O=C(N[C@@H]1[C@H](O)[C@@H](CO)O[C@H]1n1cnc2c(NCc3cccc4ccccc34)ncnc21)c1cccc(O)c1` returned an IC50 of 25 µM. This IC50 lies about 4.2-fold higher than the previous one.
Then `COc1cc(OC)cc(C(=O)N[C@@H]2C(Cn3cnc4c(N)ncnc43)OC(CNC(=O)CC3CCCCC3)[C@@H]2O)c1` (stereo not given in full), with 100 µM.
Under `O=C(N[C@@H]1[C@H](O)[C@@H](CO)O[C@H]1n1cnc2c(NCc3cccc4ccccc34)ncnc21)c1ccc(O)c(O)c1` stands 18 µM; under `O=C(N[C@@H]1[C@H](O)[C@@H](CO)O[C@H]1n1cnc2c(NCc3cccc4ccccc34)ncnc21)c1ccc(O)cc1`, 80 µM; under `COc1ccc(C(=O)N[C@@H]2[C@H](O)[C@@H](CO)O[C@H]2n2cnc3c(NCc4cccc5ccccc45)ncnc32)cc1O`, 37 µM.

As usually defined, the IC50 is the concentration at which inhibition is half-maximal.
